Results from different studies.
Compare with care: the assays were run in different laboratories.
Target: Serine/threonine-protein kinase 25 (STK25, Homo sapiens, UniProt O00506)

Structure (SMILES)	read-out	mode	method	tested at	endpoint	result
O=C1Nc2ccc(Cl)cc2C1=Cc1cc(Cl)c(O)c(Cl)c1	cell-free assay	–	–	0.5 µM	remaining signal	94%
CCCCNc1ncc2c(-c3ccc(F)cc3)nn(C[C@H]3CC[C@H](N)CC3)c2n1	target engagement in cells	inhibitor	chemoproteomics	20 mM	inhibition	5.7%
COc1cc2ncnc(Nc3ccc(Oc4ccccc4)c(C)c3C)c2cc1OC	enzyme activity	inhibitor	–	1 µM	inhibition	8%
CC1=C(C#N)C(c2ccc3c(c2)c(NC(=O)c2ccccc2C)nn3C)C(C#N)=C(C)N1	cell-free assay	–	competition with immobilised ligand	1 µM	remaining binding	100%
CC1CCCN1c1nccc(-c2cnn3ncccc23)n1 (centres unmarked)	binding	–	–	1 µM	remaining binding	100%
Cn1c2c(Cl)c(Cl)ccc2c2cc[nH]c(=O)c21	thermal stability	–	DSF	10 µM	ΔTm	0.5 °C
Nc1ncnc2occ(-c3ccc(NC(=O)Nc4cc(C(F)(F)F)ccc4F)cc3)c12	cell-free assay	inhibitor	–	20 µM	remaining signal	77%
CN1CCC2(CC1)NC(=O)c1c(c3ccc(Cl)c(Cl)c3n1C)C2C#N (racemic)	thermal stability	–	DSF	10 µM	ΔTm	0.3 °C
C[C@@H]1CN(c2cc(-c3nn(C)c4ccc(OC5(C)CC5)cc34)ncn2)C[C@H](C)O1	cell-free assay	–	competition with immobilised ligand	1 µM	remaining binding	100%
CC(C)(C)c1nc2c(s1)c1nc(N)ncc1c1ccc(NS(=O)(=O)c3c(F)cccc3F)c(F)c12	enzyme activity	inhibitor	radiometric	1 µM	remaining activity	57%
Cc1sc(C(=O)NC2COC2)cc1-n1cc(NC(=O)Nc2c(F)cccc2Cl)cn1	enzyme activity	inhibitor	–	10 µM	remaining activity	70.5%
O=C(Nc1cnc(Oc2ccc(F)cc2)nc1)N1CCc2ncccc2[C@@H]1c1ccc(F)cc1	cell-free assay	–	competition with immobilised ligand	1 µM	remaining binding	82%
CC(C)(O)[C@H]1CC[C@H](Nc2ccc3ncc(-c4cccc(C(F)(F)F)c4)n3n2)CC1	enzyme activity	inhibitor	–	1 µM	remaining activity	87%
C[C@@H]1CN(c2cc(-c3n[nH]c4ccc(OC5(C)CC5)cc34)ncn2)C[C@H](C)O1	cell-free assay	–	competition with immobilised ligand	0.1 µM	remaining binding	100%
N#CCCc1ccc2c(c1)-c1[nH]c3ccc([N+](=O)[O-])cc3c1CC(=O)N2	cell-free assay	–	–	0.5 µM	remaining signal	91.1%
O=C(Nc1cnn(-c2csc(C(=O)NC3COC3)c2)c1)Nc1ccccc1Cl	enzyme activity	inhibitor	–	5 µM	remaining activity	106%
Cc1noc([C@H]2C[C@@H](c3ccc(C(F)(F)F)cc3)CN(C(=O)N3CCS(=O)(=O)C3)C2)n1	cell-free assay	–	competition with immobilised ligand	1 µM	remaining binding	89%
Cn1cncc1C1=CN(c2ncnc3[nH]cnc23)CCS1	enzyme activity	inhibitor	radiometric	50 nM	inhibition	13.5%
O=C(Nc1ccc(Oc2ccc(F)cc2)cc1)N1CCc2ncccc2[C@H]1c1ccc(F)cc1	cell-free assay	–	competition with immobilised ligand	1 µM	remaining binding	100%
COc1cc(-c2cc(-c3ccc(N4CCNCC4)cc3)cnc2C)cc(OC)c1OC	enzyme activity	inhibitor	–	1 µM	inhibition	2%
c1ccc(CNc2nc(N3CCOc4ccccc43)nc3c2CCCC3)cc1	target engagement in cells	inhibitor	chemoproteomics	20 mM	inhibition	34.6%
Cn1c2c(c3ccc(Cl)c(Cl)c31)C(C#N)C1(CCOCC1)NC2=O (centres unmarked)	thermal stability	–	DSF	10 µM	ΔTm	0.4 °C
O=C1NC(=O)c2cc(Nc3ccc(F)cc3)c(Nc3ccc(F)cc3)cc21	cell-free assay	–	–	0.5 µM	remaining signal	101%
Cc1ccc(NC(=O)c2ccc(C)c(C(F)(F)F)c2)cc1C#Cc1nn(C2CCC(O)CC2)c2ncnc(N)c12 (centres unmarked)	cell-free assay	–	–	10 µM	remaining signal	66%
CS(=O)(=O)N1CCCC(NC(=O)[C@H](CCC2CCCCC2)NC(=O)c2ccc(CNC(=O)c3cnc4ccccn34)cc2)C1 (some centres unmarked)	cell-free assay	–	competition with immobilised ligand	0.1 µM	remaining binding	100%
Cc1ccc(C(=O)Nc2ccc(CN3CCN(C)CC3)c(C(F)(F)F)c2)cc1C#Cc1cnc2cccnn12	enzyme activity	inhibitor	–	23.5 nM	remaining activity	98%
